Data from ChEMBL document CHEMBL4373663, “New N-phenyl-4,5-dibromopyrrolamides as DNA gyrase B inhibitors” (Medchemcomm, 2019).
Activity calls are given as the source filed them. The rule behind the calls is not given here.

Columns and labels:
[1] = biological target: DNA gyrase (Staphylococcus aureus, UniProt P0A0K8+P20831); assay: Inhibition of Staphylococcus aureus DNA gyrase using relaxed pNO1 plasmid DNA as substrate incubated for 30 mins by fluorescence assay; format: protein-complex assay
[2] = tested on: Enterococcus faecalis; assay: Antibacterial activity against Enterococcus faecalis ATCC 29212 assessed as reduction in bacterial growth at 50 uM incubated for 24 hrs by broth microdilution assay relative to control; format: functional
In short: (§1)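 Clinical control strains kept on cation-adjusted Mueller Hinton agar slants. Before the assay, suspensions were grown in cation-adjusted Mueller Hinton broth at 37 °C for 16–20 h at 100 rpm. Broth microdilution in 96-well format followed CLSI guidelines. Each compound was tested at 50 μM, and the result was expressed as percentage inhibition of bacterial growth.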

[3] = tested on: Staphylococcus aureus; assay: Antibacterial activity against Staphylococcus aureus ATCC 25923 assessed as bacterial growth at 50 uM incubated for 24 hrs by broth microdilution assay; format: functional, organism-based; in short: as §1
[4] = biological target: DNA gyrase (Escherichia coli, UniProt P0AES4+P0AES6); assay: Inhibition of Escherichia coli DNA gyrase using relaxed pNO1 plasmid DNA as substrate incubated for 30 mins by fluorescence assay; format: protein-complex assay
[5] = biological target: Topoisomerase IV (Staphylococcus aureus) (UniProt P0C1U9+P0C1S7); assay: Inhibition of Staphylococcus aureus DNA topoisomerase 4 using supercoiled pNO1 plasmid DNA as substrate assessed as enzyme residual activity at 10 uM incubated for 30 mins by fluorescence assay relative to control; format: protein-complex assay
[6] = tested on: Escherichia coli; assay: Inhibition of Escherichia coli DNA topoisomerase 4 using supercoiled pNO1 plasmid DNA as substrate assessed as enzyme residual activity at 10 uM incubated for 30 mins by fluorescence assay relative to control
[7] = tested on: Escherichia coli; assay: Antibacterial activity against Escherichia coli ATCC 25922 assessed as reduction in bacterial growth at 50 uM incubated for 24 hrs by broth microdilution assay relative to control; format: functional; in short: as §1
[8] = tested on: Pseudomonas aeruginosa; assay: Antibacterial activity against Pseudomonas aeruginosa ATCC 27853 assessed as bacterial growth at 50 uM incubated for 24 hrs by broth microdilution assay; format: functional, organism-based; in short: as §1
[9] = biological target: DNA gyrase (Escherichia coli) (UniProt P0AES6+P0AES4); assay: Inhibition of Escherichia coli DNA gyrase using relaxed pNO1 plasmid DNA as substrate assessed as enzyme residual activity at 10 uM incubated for 30 mins by fluorescence assay relative to control; format: protein-complex assay
[10] = Inhibition of Escherichia coli DNA topoisomerase 4 using supercoiled pNO1 plasmid DNA as substrate incubated for 30 mins by fluorescence assay
[11] = biological target: Topoisomerase IV (Staphylococcus aureus, UniProt P0C1S7+P0C1U9); assay: Inhibition of Staphylococcus aureus DNA topoisomerase 4 using supercoiled pNO1 plasmid DNA as substrate incubated for 30 mins by fluorescence assay; format: protein-complex assay
[12] = biological target: DNA gyrase (Staphylococcus aureus) (UniProt P0A0K8+P20831); assay: Inhibition of Staphylococcus aureus DNA gyrase using relaxed pNO1 plasmid DNA as substrate assessed as enzyme residual activity at 10 uM incubated for 30 mins by fluorescence assay relative to control; format: protein-complex assay

| Activity [9] | Activity [12] | SMILES | IC50 [1] | inhibition [2] | inhibition [3] | IC50 [4] | Activity [5] | Activity [6] | inhibition [7] | inhibition [8] | IC50 [10] | IC50 [11] | inhibition at 50 µM ([2]; ATCC 29212, 24 h) | inhibition at 50 µM ([7]; ATCC 25922, 24 h) |
| --- | --- | --- | --- | --- | --- | --- | --- | --- | --- | --- | --- | --- | --- | --- |
| – | – | Cc1nc(-c2cc(NC(=O)Cc3n[nH]c(=O)o3)ccc2NC(=O)c2cc(Br)c(Br)[nH]2)no1 | 11000 nM | inactive | inactive | 45 nM | 60% | 91% | inactive | inactive | – | – | – | – |
| 100% | – | NNC(=O)COc1ccc(NC(=O)c2cc(Br)c(Br)[nH]2)c(OCc2ccccc2)c1 | – | – | – | – | – | – | – | – | – | – | – | – |
| 100% | – | COC(=O)COc1ccc(NC(=O)c2cc(Br)c(Br)[nH]2)c(OCc2ccccc2)c1 | – | – | – | – | – | – | – | – | – | – | – | – |
| 85% | – | O=C(Nc1ccc(OCc2n[nH]c(=O)o2)cc1OCc1ccccc1)c1cc(Br)c(Br)[nH]1 | – | inactive | inactive | – | – | – | inactive | inactive | – | – | – | – |
| – | – | Cc1nc(-c2cc(NC(=O)CC(=O)O)ccc2NC(=O)c2cc(Br)c(Br)[nH]2)no1 | 1400 nM | inactive | inactive | 20 nM | – | – | inactive | inactive | 11000 nM | 14000 nM | – | – |
| 100% | – | NNC(=O)COc1ccc(NC(=O)c2cc(Br)c(Br)[nH]2)cc1 | – | – | – | – | – | – | – | – | – | – | – | – |
| – | 87% | O=C(O)COc1ccc(NC(=O)c2cc(Br)c(Br)[nH]2)c(OCc2ccccc2)c1 | – | – | inactive | 860 nM | 92% | 84% | inactive | inactive | – | – | 25% | – |
| – | – | COC(=O)CC(=O)Nc1ccc(NC(=O)c2cc(Br)c(Br)[nH]2)c(-c2noc(C)n2)c1 | 63000 nM | inactive | inactive | 86 nM | 100% | 72% | inactive | inactive | – | – | – | – |
| – | – | O=C(Nc1ccc(OCc2n[nH]c(=O)o2)cc1)c1cc(Br)c(Br)[nH]1 | – | inactive | inactive | 8600 nM | – | – | inactive | inactive | – | – | – | – |
| – | 80% | Cc1nc(-c2cc(NC(=O)CC(=O)NN)ccc2NC(=O)c2cc(Br)c(Br)[nH]2)no1 | – | inactive | inactive | 140 nM | 98% | 88% | – | inactive | – | – | – | 16% |
